Data set [1] deals with colorectal carcinoma (HCT-116). Briefly: In vitro cytotoxicity, MTT assay. It counts as cell-based. Conditions: Homo sapiens, HCT-116, read-out: In vitro cytotoxicity IC50 HCT-116. The procedure, abridged:
(§1)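 Cells seeded at 1×10^5 cells per ml and grown 24 h at 37 °C to a monolayer, then washed twice. Two-fold dilutions of test compound in RPMI with 2% serum; medium-only control wells; doxorubicin positive control. Morphology checked, then MTT stock (5 mg ml⁻¹ in PBS) added and incubated 1-5 h (37 °C, 5% CO₂). Formazan dissolved in DMSO; OD 560 nm minus 620 nm; mean of three determinations; one-way ANOVA.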
For orientation: Tetrazolium assays rely on reduction of a dye to a coloured formazan, in cell work by metabolically active cells.

The test system of data set [2] is prostate carcinoma (PC-3). Briefly: In vitro cytotoxicity, MTT assay. It counts as cell-based. Conditions: Homo sapiens, read-out: In vitro cytotoxicity IC50 PC-3. A digest of the protocol: as §1
For data set [3], the system named is hepatocellular carcinoma (HepG-2). The experiment in a line: In vitro cytotoxicity, MTT assay. As to conditions: Homo sapiens, HepG2, read-out: In vitro cytotoxicity IC50 HePG2. It counts as cell-based. A digest of the protocol:
as §1

For data set [4], the system named is HepG-2, PC-3, and HCT-116 cell lines. The experiment in a line: In vitro cytotoxicity, MTT assay, stated for the three cell lines together. It counts as cell-based, human. The procedure, abridged: as §1
The next data set has as its target CK2 kinase (Homo sapiens, UniProt P68400). The experiment in a line: CK2 kinase enzyme inhibitory assay. The class given is biochemical.

The structures appear in SMILES notation.

CK2 kinase, sequence (P68400 whole entry): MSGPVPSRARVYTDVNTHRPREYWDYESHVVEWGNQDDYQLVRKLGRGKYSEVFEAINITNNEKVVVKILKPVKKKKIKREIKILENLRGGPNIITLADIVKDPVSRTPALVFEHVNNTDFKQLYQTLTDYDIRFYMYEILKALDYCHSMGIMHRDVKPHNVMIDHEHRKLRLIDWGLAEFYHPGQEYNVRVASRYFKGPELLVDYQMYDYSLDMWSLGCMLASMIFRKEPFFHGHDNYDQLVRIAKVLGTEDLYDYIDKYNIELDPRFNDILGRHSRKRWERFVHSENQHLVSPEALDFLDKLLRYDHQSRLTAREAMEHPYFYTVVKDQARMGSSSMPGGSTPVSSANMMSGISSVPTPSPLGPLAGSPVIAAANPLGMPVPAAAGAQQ

As for `Cc1cc(=O)oc2cc(OCC(=O)NCC(=O)NN)ccc12` [Compound 6, N-(2-Hydrazinyl-2-oxoethyl)-2-[(4-methyl-2-oxo-2H-chromen-7-yl)oxy]acetamide], the figures for the IC50 in data set [1], in data set [2] and in data set [3] were 171 ± 4.2 µM, 168 ± 4.3 µM and 168 ± 4.4 µM, respectively.
In the case of `COC(=O)CNC(=O)CNC(=O)COc1ccc2c(C)cc(=O)oc2c1` [Compound 7a, Methyl 2-{2-[2-[(4-methyl-2-oxo-2H-chromen-7-yl)oxy]acetamido]acetamido}acetate], the IC50 (commonly the concentration at which inhibition is half-maximal) worked out at 137 ± 2.4 µM in data set [1], 172.3 ± 1.4 µM in data set [2] and 174 ± 3.4 µM in data set [3].
For the compound `COC(=O)[C@@H](CC(C)C)NC(=O)CNC(=O)CNC(=O)COc1ccc2c(C)cc(=O)oc2c1` [Compound 9b, (R)-Methyl4-methyl-2-{2-{2-{2-[(4-methyl-2-oxo-2H-chromen-7-yl)oxy]acetamido}acetamido}acetamido}pentanoate], the IC50 in data set [1] is 169.1 ± 0.3 µM; in data set [2], 85.5 ± 0.4 µM; in data set [3], 298.8 ± 0.3 µM. In addition, in data set [4], the “cytotoxicity towards three cell lines (in words)” value is on record as “relatively weak cytotoxicity”.
As for `COC(=O)[C@@H](NC(=O)COc1ccc2c(C)cc(=O)oc2c1)c1ccccc1` [Compound 5c, (S)-Methyl 2-{2-[(4-methyl-2-oxo-2H-chromen-7-yl)oxy]acetamido}-2-phenylacetate], the IC50 in data set [1] amounted to 124 ± 4.4 µM; in data set [2], 174 ± 1.8 µM; in data set [3] it was 154 ± 2.1 µM.
For `COC(=O)[C@@H](NC(=O)CNC(=O)COc1ccc2c(C)cc(=O)oc2c1)c1ccccc1` [Compound 7c, (S)-Methyl2-{2-{2-[(4-methyl-2-oxo-2H-chromen-7-yl)oxy]acetamido}acetamido}-2-phenylacetate], the IC50 in data set [1] was determined as 16 ± 4.1 µM; in data set [2], 16.1 ± 4.6 µM; against CK2 kinase it was 0.461 ± 0.02 µM; in data set [3], 34.1 ± 4.2 µM. Also, on CK2 kinase (compared with 5b), the “activity against CK2 kinase (in words)” value is recorded as “less active”.
As for `COc1cccc2c1C(=O)c1c(O)c3c(c(O)c1C2=O)C[C@@](O)(C(=O)CO)C[C@@H]3O[C@H]1C[C@H](N)[C@H](O)[C@H](C)O1` [Doxorubicin, reference compound], the IC50 in data set [1] stood at 61.01 ± 0.3 µM; in data set [2], 57.3 ± 0.6 µM; in data set [3] it was 108 ± 0.6 µM.
`COC(=O)[C@H](CC(C)C)NC(=O)COc1ccc2c(C)cc(=O)oc2c1` [Compound 5b, (S)-Methyl-4-methyl-2-{2-[(4-methyl-2-oxo-2H-chromen-7-yl)oxy]acetamido}pentanoate]: the IC50 in data set [1] worked out at 35.1 ± 2.8 µM; in data set [2], 59.7 ± 4.2 µM; against CK2 kinase, 0.117 ± 0.005 µM; in data set [3], 42.16 ± 0.3 µM.

The record behind these values is PMC11302324 (RSC Advances, 2024).
